Bioassay records from PubChem.
An excerpt weighted towards active compounds, which were near 2.3% of everything screened.
Arbovirus inh – antivirals against arbovirus infection, primary screen, cell-based, full library, 10K replicate subset; arbovirus infection cell-based antiviral screen; inhibition, % at 10 µM; 200,000 tested, 0.37% active; AID 1251, 2008; in the data active means inhibition above about 30%
ABCG2 inh – ABCG2 efflux pump inhibitors, primary screen, multiplex with ABCB1, IgMXP3 cells, flow cytometry. Broad substrate specificity ATP-binding cassette transporter ABCG2 (Homo sapiens), Q9UNQ0. JC-1 efflux. inhibition, % at 6.6 µM. 190,000 tested, 0.1% active;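 active means inhibition above 80%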;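 further: 0% = DMSO and 100% = nicardipine control wells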
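Test system: IgMXP3 (ABCG2) plus far-red-tagged CCRF-Adr (ABCB1) cells. Reagent: JC-1 dye as substrate. Timing: 10 min exposure at 25 °C with rotation, no wash. Measured by: flow cytometric JC-1 green MFI at 530 nm. Read-out: percent efflux inhibition, scaled nicardipine 100% to DMSO 0%. Control set: nicardipine and DMSO wells.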
RAM network inh – inhibitors of the yeast RAM network, primary screen, dse1pr::URA3 reporter, 5-FOA selection. S. cerevisiae dse1pr::URA3 reporter, 5-FOA growth OD615, 2 d; analog-sensitive cbk1-as2 kinase mutant strain. inhibition, % at 50 µM. 190,000 tested, 1.8% active. AID 868, 2007;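 active means inhibition above a set limit, 3 SD over mean compound inhibition, cut at about 8.4% in these data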;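 further: 0% = DMSO-only wells with no growth and 100% = 10 µM 1-NA-PP1 full growth; inhibition rescues growth on 5-FOA so higher OD means more RAM inhibition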
ABCB1 block – ABCB1 efflux pump inhibitors, primary screen, cell-based, multiplex, flow cytometry, ABCG2 counter-screen; AID 1326, 2008; inhibition, % at 6.6 µM; CCRF-Adr cells, JC-1 efflux; 190,000 tested, 0.067% active; in the data active means inhibition above about 40%;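 further: 0% = vehicle and 100% = reference inhibitor; higher value means more JC-1 retained so stronger ABCB1 efflux block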
Target sequence (P08183 whole entry, looked up): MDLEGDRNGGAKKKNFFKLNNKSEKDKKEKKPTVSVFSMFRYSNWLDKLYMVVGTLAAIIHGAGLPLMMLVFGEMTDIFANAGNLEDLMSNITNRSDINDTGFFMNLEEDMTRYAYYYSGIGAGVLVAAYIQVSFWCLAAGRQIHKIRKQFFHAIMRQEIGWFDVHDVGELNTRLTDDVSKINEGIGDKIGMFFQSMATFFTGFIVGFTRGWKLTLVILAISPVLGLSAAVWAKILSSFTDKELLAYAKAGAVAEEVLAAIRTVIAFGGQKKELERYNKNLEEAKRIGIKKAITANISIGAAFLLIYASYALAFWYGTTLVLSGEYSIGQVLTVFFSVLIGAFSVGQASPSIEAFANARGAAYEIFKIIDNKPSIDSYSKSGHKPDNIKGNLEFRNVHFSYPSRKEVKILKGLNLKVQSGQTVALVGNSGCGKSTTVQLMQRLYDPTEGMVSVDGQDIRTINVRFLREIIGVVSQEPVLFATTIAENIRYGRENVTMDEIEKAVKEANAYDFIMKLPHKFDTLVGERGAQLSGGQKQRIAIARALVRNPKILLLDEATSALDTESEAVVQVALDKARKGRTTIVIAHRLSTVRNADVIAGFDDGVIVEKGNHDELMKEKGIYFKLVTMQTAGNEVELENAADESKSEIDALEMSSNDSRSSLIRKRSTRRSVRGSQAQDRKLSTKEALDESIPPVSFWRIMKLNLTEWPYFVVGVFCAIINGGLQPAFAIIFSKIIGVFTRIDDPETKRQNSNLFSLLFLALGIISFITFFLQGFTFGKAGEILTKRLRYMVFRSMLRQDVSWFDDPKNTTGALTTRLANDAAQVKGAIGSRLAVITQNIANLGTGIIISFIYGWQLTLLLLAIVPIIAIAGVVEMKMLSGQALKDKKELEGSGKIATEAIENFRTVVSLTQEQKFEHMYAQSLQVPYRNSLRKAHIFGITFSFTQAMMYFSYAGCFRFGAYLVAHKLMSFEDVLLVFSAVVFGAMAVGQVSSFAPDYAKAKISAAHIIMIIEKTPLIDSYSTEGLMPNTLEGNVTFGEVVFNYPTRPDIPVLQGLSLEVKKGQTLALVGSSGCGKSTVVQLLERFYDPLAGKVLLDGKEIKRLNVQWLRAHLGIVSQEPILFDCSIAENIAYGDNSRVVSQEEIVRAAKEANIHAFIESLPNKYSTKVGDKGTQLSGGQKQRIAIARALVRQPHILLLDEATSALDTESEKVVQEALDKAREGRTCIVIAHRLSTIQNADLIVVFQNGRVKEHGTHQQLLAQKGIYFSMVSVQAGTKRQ
Active calls of the source: *.

What do the screens show for `CC1Cc2ccccc2N1C(=O)CSc1ccccc1` (stereo not drawn)?
Arbovirus inh: 30*; ABCG2 inh: 1; RAM network inh: -1; ABCB1 block: 0

How did CCCCNC(=S)N/N=C/C1=CCC2CC1C2(C)C (stereo not drawn) do in these assays?
Arbovirus inh: 6; ABCG2 inh: -1; RAM network inh: 8.6*; ABCB1 block: 0

Results for COc1ccc(N=Nc2nc(-c3ccccc3)c(-c3ccccc3)[nH]2)cc1 ?
Arbovirus inh: 4; ABCG2 inh: 4; RAM network inh: 11*; ABCB1 block: 1

Results for CCNc1nc(NCC)nc(SCCOC(=O)Nc2ccc(Cl)cc2Cl)n1 ?
Arbovirus inh: 11; ABCG2 inh: 3; RAM network inh: 10*; ABCB1 block: 0

What do the screens show for `CCCOC(=O)C1[C@H]2C(=O)N(Cc3ccco3)C[C@]23C=C[C@H]1O3` (stereo partly drawn)?
Arbovirus inh: 3; ABCG2 inh: 1; RAM network inh: 2; ABCB1 block: 0

What do the screens show for `CN(C)c1ccc(NC(=O)CSc2nnc(-c3cccs3)n2Cc2ccco2)cc1`?
Arbovirus inh: -16; ABCG2 inh: -6; RAM network inh: 2; ABCB1 block: -1

Results for CCOC(=O)CSc1nc2cc(C)ccc2cc1C#N ?
Arbovirus inh: -5; ABCG2 inh: 5; RAM network inh: 7; ABCB1 block: 0

What do the screens show for `CN1/C(=C\C=O)C(C)(C)c2ccccc21`?
Arbovirus inh: 18; ABCG2 inh: 4; RAM network inh: 0; ABCB1 block: 1

What do the screens show for `CCc1ccccc1NC(=O)c1ccc(NS(C)(=O)=O)cc1`?
Arbovirus inh: 2; ABCG2 inh: 24; RAM network inh: 0; ABCB1 block: 1

What do the screens show for `Brc1ccc(/C=N/c2nc3ccccc3n2CCN2CCOCC2)cc1`?
Arbovirus inh: 3; ABCG2 inh: -1; RAM network inh: 0; ABCB1 block: 0

How did CCCCn1c(SCC(=O)Nc2nccs2)nc2ccccc2c1=O do in these assays?
Arbovirus inh: 2; ABCG2 inh: 2; RAM network inh: 3; ABCB1 block: 3

What do the screens show for `COCCCN1C(=O)C(O)=C(C(=O)c2ccco2)C1c1ccc(Br)cc1` (stereo not drawn)?
Arbovirus inh: 1; ABCG2 inh: 3; RAM network inh: 9.1*; ABCB1 block: 0

How did CC1=C(C(=O)OCc2ccccc2)C(c2ccccc2-c2ccccc2)NC(=O)N1CCCCCC(=O)O (stereo not drawn) do in these assays?
Arbovirus inh: -4; ABCG2 inh: 3; RAM network inh: 4; ABCB1 block: 1

What do the screens show for `Cc1cc(C)n(C(=O)CN2C(=O)CCC2=O)n1`?
Arbovirus inh: 1; ABCG2 inh: 5; RAM network inh: 0; ABCB1 block: -1

What do the screens show for `CCc1cc(C(=O)O)c(NC(=O)C(c2ccccc2)c2ccccc2)s1`?
Arbovirus inh: 35*; ABCG2 inh: 8; RAM network inh: 5; ABCB1 block: 0

What do the screens show for `CCN(CC)S(=O)(=O)c1ccc(Cl)c(NC(=O)COc2ccccc2[N+](=O)[O-])c1`?
Arbovirus inh: 2; ABCG2 inh: 20; RAM network inh: 8.8*; ABCB1 block: 2

Results for N#CCCNC(=O)CCN1CCCCC1 ?
Arbovirus inh: 6; ABCG2 inh: -1; RAM network inh: 2; ABCB1 block: 0

Results for Cc1ccc(S(=O)(=O)N2CCC(=O)N(C(COCc3cccc(Cl)c3)C(C)C)CC2)cc1 (stereo not drawn) ?
Arbovirus inh: -2; ABCG2 inh: 6; RAM network inh: 8.6*; ABCB1 block: 6

What do the screens show for `Cc1ccc(Cn2ncc3c(N4CCN(c5ccccc5C)CC4)ncnc32)cc1`?
Arbovirus inh: -14; ABCG2 inh: 3; RAM network inh: 10*; ABCB1 block: 1

What do the screens show for `O=C(c1ccccc1)n1nc(-c2ccccc2)nc1NCc1ccco1`?
Arbovirus inh: 0; ABCG2 inh: 1; RAM network inh: 10*; ABCB1 block: -1

Results for COc1ccc(/C=c2/sc3n(c2=O)C(c2ccccc2OC)C2=C(N=3)c3ccccc3CC2)cc1O (stereo not drawn) ?
Arbovirus inh: -27; ABCG2 inh: -4; RAM network inh: 9.5*; ABCB1 block: -3

What do the screens show for `O=C(Nc1ccc(F)cc1F)c1sccc1SCc1cccc(C(F)(F)F)c1`?
Arbovirus inh: 8; ABCG2 inh: 4; RAM network inh: 2; ABCB1 block: 0

What do the screens show for `O=C(Nc1ccc(OC(F)(F)F)cc1)c1[nH]ncc1[N+](=O)[O-]`?
Arbovirus inh: 30*; ABCG2 inh: 26; RAM network inh: 1; ABCB1 block: 1

What do the screens show for `CCc1ccc(/C=C2/Sc3ccccc3N(CC(=O)NCCCOC)C2=O)cc1`?
Arbovirus inh: -12; ABCG2 inh: 1; RAM network inh: 9.8*; ABCB1 block: 0

Results for O=[N+]([O-])c1ccc(-c2c(O)c3ccccc3c3nc4ccccc4nc23)cc1 ?
Arbovirus inh: 32*; ABCG2 inh: 1; RAM network inh: 1; ABCB1 block: 0

Results for COC(=O)c1c(C)[nH]c(C(=O)OCC(=O)N2c3ccccc3NC(=O)C2(C)C)c1C ?
Arbovirus inh: 4; ABCG2 inh: 15; RAM network inh: 1; ABCB1 block: 1

How did Cc1ccc(OCCSCc2nnc(NC(=O)Nc3cccc(Cl)c3)s2)cc1 do in these assays?
Arbovirus inh: 38*; ABCG2 inh: -3; RAM network inh: 8.4*; ABCB1 block: 0

What do the screens show for `Cc1ccc(S(=O)(=O)N(C)c2ccc(OC(=O)c3ccc(=O)[nH]c3)cc2)cc1`?
Arbovirus inh: 6; ABCG2 inh: 4; RAM network inh: 2; ABCB1 block: 0

What do the screens show for `COc1ccc(NS(=O)(=O)c2ccc(C(=O)N3CCN(Cc4ccccc4)CC3)cc2)cc1`?
Arbovirus inh: 10; ABCG2 inh: 0; RAM network inh: 0; ABCB1 block: 0

How did CCOC(=O)/C(C#N)=C/Nc1ccccc1NS(=O)(=O)c1cccc(C(C)=O)c1 do in these assays?
Arbovirus inh: 20; ABCG2 inh: 1; RAM network inh: 3; ABCB1 block: 0

Results for Cc1ccc(NC(=S)N=Nc2c(O)n(C)c3ccc(S(=O)(=O)N4CCOCC4)cc23)cc1C ?
Arbovirus inh: -6; ABCG2 inh: -3; RAM network inh: 9.4*; ABCB1 block: -1

How did O=C(CN(c1ccccc1F)S(=O)(=O)c1ccccc1)NC1CCCCCC1 do in these assays?
Arbovirus inh: -5; ABCG2 inh: 3; RAM network inh: 11*; ABCB1 block: 1

What do the screens show for `CCC1=NN(C(=O)COc2ccccc2C)C(O)(c2ccncc2)C1` (stereo not drawn)?
Arbovirus inh: 8; ABCG2 inh: 2; RAM network inh: 0; ABCB1 block: 1

What do the screens show for `CC(=O)c1cccc(NC(=O)Nc2ccc3c(c2)N(C)C(=O)CS3)c1`?
Arbovirus inh: 0; ABCG2 inh: 13; RAM network inh: 8.5*; ABCB1 block: 3

How did Cc1ccc(C(=O)N/C(=C\c2cccs2)C(=O)NCc2cccnc2)cc1 do in these assays?
Arbovirus inh: 30*; ABCG2 inh: 6; RAM network inh: 0; ABCB1 block: 0
